Test [1] deals with Epidermal growth factor receptor and ErbB2 (HER1 and HER2) (Homo sapiens, UniProt P04626+P00533). Kind of test: Inhibition of EGF-stimulated human umbilical vein endothelial cell proliferation. The test is classed as functional, cell-based. Put shortly: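 Primary HUVECs (passage ≤3) seeded 2 × 10^3/well on collagen IV in minimal medium, 1% heat-inactivated FBS, 24 h; compound dilutions added with EGF 5 ng/mL; 48 h later 3H-thymidine 0.5 µCi, further 24 h. IC50 = concentration giving 50% less tritium incorporation than untreated EGF-stimulated cells, from dose-response curves.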

Test [2] deals with Vascular endothelial growth factor receptor 2 (Homo sapiens, UniProt P35968). Description: In vitro inhibition of Vascular endothelial growth factor receptor 2.
Vascular endothelial growth factor receptor 2, sequence (P35968 whole entry): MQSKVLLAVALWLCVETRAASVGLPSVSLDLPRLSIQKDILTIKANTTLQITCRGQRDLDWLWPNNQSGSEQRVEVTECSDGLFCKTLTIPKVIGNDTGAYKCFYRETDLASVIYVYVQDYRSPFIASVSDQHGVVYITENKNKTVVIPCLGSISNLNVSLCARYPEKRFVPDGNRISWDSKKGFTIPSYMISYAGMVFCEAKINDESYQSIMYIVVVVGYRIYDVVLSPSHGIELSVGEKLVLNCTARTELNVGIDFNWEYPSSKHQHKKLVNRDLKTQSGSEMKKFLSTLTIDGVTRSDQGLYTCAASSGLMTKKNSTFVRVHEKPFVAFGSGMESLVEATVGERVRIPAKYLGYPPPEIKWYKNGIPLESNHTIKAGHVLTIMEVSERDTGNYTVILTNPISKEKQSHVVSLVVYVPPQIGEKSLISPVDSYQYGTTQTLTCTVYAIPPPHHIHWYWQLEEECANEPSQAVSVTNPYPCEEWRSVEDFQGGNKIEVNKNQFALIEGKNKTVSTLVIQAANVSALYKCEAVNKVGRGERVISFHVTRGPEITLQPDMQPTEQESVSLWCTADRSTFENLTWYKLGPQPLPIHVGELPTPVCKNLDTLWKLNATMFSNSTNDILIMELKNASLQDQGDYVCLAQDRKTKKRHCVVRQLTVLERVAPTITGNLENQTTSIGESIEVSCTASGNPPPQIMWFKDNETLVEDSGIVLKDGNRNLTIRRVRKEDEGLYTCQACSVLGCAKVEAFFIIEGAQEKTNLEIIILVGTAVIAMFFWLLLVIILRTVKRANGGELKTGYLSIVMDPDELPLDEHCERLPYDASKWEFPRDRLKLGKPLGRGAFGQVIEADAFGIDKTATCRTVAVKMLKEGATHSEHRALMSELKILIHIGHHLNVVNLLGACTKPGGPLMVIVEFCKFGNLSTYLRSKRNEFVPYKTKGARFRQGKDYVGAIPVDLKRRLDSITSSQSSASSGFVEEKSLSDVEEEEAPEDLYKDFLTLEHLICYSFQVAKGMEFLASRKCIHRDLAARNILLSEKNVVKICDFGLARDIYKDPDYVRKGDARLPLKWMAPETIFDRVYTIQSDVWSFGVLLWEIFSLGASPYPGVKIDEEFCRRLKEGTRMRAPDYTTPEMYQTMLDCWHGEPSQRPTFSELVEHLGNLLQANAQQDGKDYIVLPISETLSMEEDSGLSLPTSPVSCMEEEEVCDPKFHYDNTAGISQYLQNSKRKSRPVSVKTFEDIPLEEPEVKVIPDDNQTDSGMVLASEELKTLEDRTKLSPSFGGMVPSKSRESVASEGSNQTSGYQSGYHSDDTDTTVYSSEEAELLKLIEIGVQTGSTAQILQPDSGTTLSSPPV
For test [3], the target named is Vascular endothelial growth factor receptor (Homo sapiens, UniProt P17948+P35916+P35968). Description: Inhibition of VEGF-stimulated human umbilical vein endothelial cell proliferation. It counts as functional, cell-based. Put shortly: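 HUVECs under passage 3, plated 2 × 10^3/well in minimal medium with 1% heat-inactivated FBS on collagen IV; after 24 h, VEGF 80 ng/mL and serial compound dilutions; 3H-thymidine pulse (0.5 µCi) at 48 h for 24 h. IC50 as concentration halving thymidine uptake relative to untreated VEGF-stimulated cells.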

The nature of test [4]: Compound was tested for its inhibitory effect on the proliferation of the colon adenocarcinoma cell line DiFi. Particulars: Homo sapiens.
Test [5] deals with Epidermal growth factor receptor (Homo sapiens, UniProt P00533). Description: In vitro inhibition of Epidermal growth factor receptor.
Epidermal growth factor receptor, sequence (P00533 whole entry): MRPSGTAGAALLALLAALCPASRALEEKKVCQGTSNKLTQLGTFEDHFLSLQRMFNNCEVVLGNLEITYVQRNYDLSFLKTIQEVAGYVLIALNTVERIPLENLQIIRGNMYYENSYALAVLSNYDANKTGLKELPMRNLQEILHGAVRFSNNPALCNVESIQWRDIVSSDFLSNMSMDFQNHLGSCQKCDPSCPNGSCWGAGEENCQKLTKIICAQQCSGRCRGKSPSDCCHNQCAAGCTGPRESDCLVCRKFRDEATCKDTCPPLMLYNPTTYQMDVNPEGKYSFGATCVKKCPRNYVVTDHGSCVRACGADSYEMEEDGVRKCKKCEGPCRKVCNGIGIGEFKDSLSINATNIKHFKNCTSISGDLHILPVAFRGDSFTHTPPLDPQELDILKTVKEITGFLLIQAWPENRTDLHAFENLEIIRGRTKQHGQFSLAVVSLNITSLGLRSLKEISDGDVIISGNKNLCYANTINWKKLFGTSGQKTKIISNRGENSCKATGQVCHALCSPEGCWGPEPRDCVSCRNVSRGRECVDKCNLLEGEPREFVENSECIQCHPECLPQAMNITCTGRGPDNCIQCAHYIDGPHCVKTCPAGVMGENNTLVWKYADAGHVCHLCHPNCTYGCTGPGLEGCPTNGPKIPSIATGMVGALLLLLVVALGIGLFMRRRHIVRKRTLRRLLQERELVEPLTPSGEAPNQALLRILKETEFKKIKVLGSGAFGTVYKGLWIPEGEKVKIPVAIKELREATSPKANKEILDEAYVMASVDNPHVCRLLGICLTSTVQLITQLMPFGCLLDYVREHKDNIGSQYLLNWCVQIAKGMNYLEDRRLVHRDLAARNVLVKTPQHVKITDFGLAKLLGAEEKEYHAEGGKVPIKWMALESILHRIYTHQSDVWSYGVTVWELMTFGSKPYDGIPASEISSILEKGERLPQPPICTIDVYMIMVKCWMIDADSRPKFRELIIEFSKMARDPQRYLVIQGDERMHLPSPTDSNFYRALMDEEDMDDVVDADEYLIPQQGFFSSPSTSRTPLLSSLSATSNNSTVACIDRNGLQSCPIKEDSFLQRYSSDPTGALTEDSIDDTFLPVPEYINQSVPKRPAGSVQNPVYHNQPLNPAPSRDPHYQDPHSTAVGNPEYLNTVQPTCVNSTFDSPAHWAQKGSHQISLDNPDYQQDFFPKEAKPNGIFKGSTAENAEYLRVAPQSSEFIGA

Each structure is given as a SMILES string.

As a reminder, the IC50 is the point on the concentration scale where inhibition reaches its midpoint. The low end stands for higher potency, the high end for lower potency. In the case of `Cc1cc2c(Nc3ccc(F)c(Cl)c3)ncnn2c1`, the IC50 is 509 nM in test [1]; more than 2000 nM in test [2]; more than 2500 nM in test [3]; 1600 nM in test [4]; 150 nM in test [5].

For `Cc1ccn2ncnc(Nc3ccc(F)c(Cl)c3)c12`, the IC50 in test [1] was 602 nM; in test [2], more than 10000 nM; in test [3] it was more than 2500 nM; in test [4], 3060 nM; in test [5] it was 100 nM.

In the case of `Cc1ccc(Nc2ncnn3cc(C)c(C)c23)cc1O`, the 50% inhibitory concentration (IC50) in test [2] was 20 nM; in test [3], 310 nM; in test [4], more than 10000 nM; in test [5] it was 200 nM.

Turning to `Cc1ccc2c(Nc3ccc(F)c(Cl)c3)ncnn12`, the half-maximal inhibitory concentration (IC50) is more than 2500 nM in test [1]; more than 2000 nM in test [2]; more than 2500 nM in test [3]; more than 10000 nM in test [4]; 3250 nM in test [5].

As for `Cc1ccc(Nc2ncnn3cccc23)cc1O`, the 50% inhibitory concentration (IC50) in test [2] is 1440 nM; in test [3] it was 360 nM; in test [4], 10000 nM; in test [5], 510 nM.

With `Fc1ccc(Nc2ncnn3cccc23)cc1Cl`, the IC50 in test [1] is 345 nM; in test [2] it was more than 10000 nM; in test [3], more than 2500 nM; in test [4], 1840 nM; in test [5], 110 nM.

Regarding `Cc1cc2c(Nc3ccc(C)c(O)c3)ncnn2c1`, the half-maximal inhibitory concentration (IC50) was 644 nM in test [1]; 400 nM in test [2]; 213 nM in test [3]; more than 10000 nM in test [4]; 650 nM in test [5].

In the case of `Cc1ccc(Nc2ncnn3c(C)ccc23)cc1O`, the 50% inhibitory concentration (IC50) in test [1] is 101 nM; in test [2] it was more than 10000 nM; in test [3], 477 nM; in test [4], more than 10000 nM; in test [5], 29400 nM.

With `Cc1ccc(Nc2ncnn3ccc(C)c23)cc1O`, the IC50 in test [1] is 270 nM; in test [2] it was 60 nM; in test [3], 98 nM; in test [4], more than 10000 nM; in test [5] it was 340 nM.

(Values after ChEMBL document CHEMBL1138664, “Discovery of the pyrrolo[2,1-f][1,2,4]triazine nucleus as a new kinase inhibitor template” (J Med Chem, 2004).)
